Series [1] has as its system J774. Put plainly: Cytotoxicity against mouse J774 cells assessed as reduction in cell viability at 32 uM incubated for 2 hrs by MTS assay. Format: cell-based. The settings on record: j774, 2 h. Summed up:
(§1)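 Murine J774 macrophages grown in DMEM with 10% FBS at 37 °C, 5% CO2. Compounds were tested in triplicate at 16, 32, 64 and 128 μM for 2 h, with DMSO-matched vehicle controls. MTS reagent was then added and absorbance read at OD490. Viability is given as percent of DMSO-treated cells (mean of triplicate ± standard deviation), compared by paired t-test (P < 0.05).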

Series [2] relates to Staphylococcus aureus. In words: Antimicrobial activity against vancomycin-resistant Staphylococcus aureus VRS2 assessed as reduction in bacterial growth incubated for 18 to 20 hrs at 37 degC by broth microdilution method. Format: functional. Summed up: (§2)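 Modified CLSI broth microdilution. Bacterial suspension of about 1 × 10^5 CFU/mL in tryptic soy broth. Each agent was added in triplicate to the first row and serially diluted down the plate. Plates were incubated at 37 °C for 18-20 h. MIC was read as the lowest concentration with no visible growth.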

Series [3] concerns Staphylococcus aureus. Put plainly: Antimicrobial activity against methicillin-sensitive Staphylococcus aureus NRS72 assessed as reduction in bacterial growth incubated for 18 to 20 hrs at 37 degC by broth microdilution method. Format: functional. Summed up: as §2
(In general: Dilution methods test growth across graded concentrations, often in twofold steps.)

Series [4] concerns Staphylococcus aureus. Put plainly: Antimicrobial activity against methicillin-resistant Staphylococcus aureus USA200 assessed as reduction in bacterial growth incubated for 18 to 20 hrs at 37 degC by broth microdilution method. Format: functional. The essentials:
as §2

The test system of series [5] is Staphylococcus aureus. Put plainly: Antimicrobial activity against vancomycin-intermediate-resistant Staphylococcus aureus NRS1 assessed as reduction in bacterial growth incubated for 18 to 20 hrs at 37 degC by broth microdilution method. Format: functional. The essentials: as §2
For series [6], the system named is Staphylococcus aureus. Put plainly: Antimicrobial activity against methicillin-resistant Staphylococcus aureus NRS119 assessed as reduction in bacterial growth incubated for 18 to 20 hrs at 37 degC by broth microdilution method. Format: functional. Summed up: as §2
Series [7] concerns Staphylococcus aureus. Put plainly: Antimicrobial activity against methicillin-resistant Staphylococcus aureus USA300 assessed as reduction in bacterial growth incubated for 18 to 20 hrs at 37 degC by broth microdilution method. Format: functional. Summed up:
as §2

Series [8] relates to Staphylococcus aureus. Put plainly: Antimicrobial activity against methicillin-resistant Staphylococcus aureus USA100 assessed as reduction in bacterial growth incubated for 18 to 20 hrs at 37 degC by broth microdilution method. Format: functional. The essentials: as §2
The test system of series [9] is Staphylococcus aureus. In words: Antimicrobial activity against methicillin-resistant Staphylococcus aureus USA700 assessed as reduction in bacterial growth incubated for 18 to 20 hrs at 37 degC by broth microdilution method. Format: functional. Summed up: as §2
Series [10] relates to J774. In words: Cytotoxicity against mouse J774 cells assessed as reduction in cell viability at 64 uM incubated for 2 hrs by MTS assay. Format: cell-based. The settings on record: j774, 2 h. Summed up: as §1
In series [11] the test system is J774. Format: cell-based. The conditions noted are these: mouse, j774, 2 h, 128 µM.
Series [12] deals with Staphylococcus aureus. Put plainly: Bactericidal activity against methicillin-resistant Staphylococcus aureus USA300. Format: functional.
Series [13] deals with Staphylococcus aureus. In words: Antimicrobial activity against methicillin-resistant Staphylococcus aureus USA500 assessed as reduction in bacterial growth incubated for 18 to 20 hrs at 37 degC by broth microdilution method. Format: functional. Summed up: as §2
Series [14] has as its system J774. In words: Cytotoxicity against mouse J774 cells assessed as reduction in cell viability up to 64 uM incubated for 2 hrs by MTS assay. Format: cell-based. The settings on record: j774, 2 h. Summed up:
as §1
A general note: Formazan colour is commonly taken as a measure of viable cells.

The nature of series [15]: Kinetic solubility of the compound in PBS. Format: physicochemical. The settings on record: read-out: Kinetic_solubility.
Series [16] can be described thus: Metabolic stability in human liver microsomes assessed as compound remaining incubated for 60 mins in presence of NADPH. Format: ADME. The settings on record: read-out: Stability. A general note: Liver microsomes are a subcellular fraction often used to study metabolism.
Series [17] can be described thus: Selectivity index, ratio of cytotoxicity against mouse J774 cells by MTS assay to MIC for methicillin-resistant Staphylococcus aureus. Format: toxicity, cell-based. The conditions noted are these: read-out: Selectivity Index.
The nature of series [18]: Metabolic stability in human liver microsomes assessed as compound remaining incubated for 60 mins in absence of NADPH. Format: ADME. The settings on record: read-out: Stability.

The structures appear in SMILES notation. In brackets after ≈: the same amount, converted by molar mass.

The term MIC denotes the lowest concentration found to suppress growth. The MBC is the lowest tested concentration that kills the bacteria rather than only halting them. Higher therefore signals less potent killing. Regarding `[C-]#[N+]c1ccccc1/C=C(\CC)c1ccccc1`, the Activity result with J774 [1], in the series on J774 [10] and in the series on J774 [11] was “Non-toxic” each time. Moreover, the MIC is 32 µM (≈ 7.47 µg/mL) in the series with Staphylococcus aureus [2]; 8 µM (≈ 1.87 µg/mL) with Staphylococcus aureus [3]; 16 µM (≈ 3.73 µg/mL) in the series with Staphylococcus aureus [4]; 8 µM (≈ 1.87 µg/mL) with Staphylococcus aureus [5]; 64 µM (≈ 14.9 µg/mL) with Staphylococcus aureus [6]; 32 µM (≈ 7.47 µg/mL) in the series with Staphylococcus aureus [7]. Besides, the figures for the MIC in the series with Staphylococcus aureus [8], in the series on Staphylococcus aureus [9] and in the series with Staphylococcus aureus [13] were 8 µM (≈ 1.87 µg/mL), 8 µM (≈ 1.87 µg/mL) and 32 µM (≈ 7.47 µg/mL), respectively. The same molecule displayed an MBC with Staphylococcus aureus [12] of more than 128 µM.

Regarding `[C-]#[N+]c1ccccc1/C=C/c1ccccc1`, the Activity result in the series on J774 [1] is on record as “Non-toxic”; with J774 [14], “Non-toxic”; in the series with J774 [10], “Non-toxic”; in the series on J774 [11] it was “Toxic”. Further, the MIC with Staphylococcus aureus [2] is 32 µM (≈ 6.57 µg/mL); with Staphylococcus aureus [4], 4 µM (≈ 0.821 µg/mL); with Staphylococcus aureus [5], 2 µM (≈ 0.411 µg/mL); in the series on Staphylococcus aureus [6], 4 µM (≈ 0.821 µg/mL); in the series on Staphylococcus aureus [7], 4 µM (≈ 0.821 µg/mL); in the series on Staphylococcus aureus [8], 2 µM (≈ 0.411 µg/mL). Besides, the MIC in the series on Staphylococcus aureus [9] was found to be 4 µM (≈ 0.821 µg/mL); in the series on Staphylococcus aureus [13] it was 32 µM (≈ 6.57 µg/mL). In [15], the solubility kinetic stood at 15.6 µM (≈ 3.2 µg/mL). In addition, the remaining at 1 h stood at 24% in series [16] and 51% in series [18]. Moreover, the selectivity ratio in series [17] worked out at 16.

The values above are taken from ChEMBL document CHEMBL3611989, “Discovery and characterization of aryl isonitriles as a new class of compounds versus methicillin- and vancomycin-resistant Staphylococcus aureus” (Eur J Med Chem, 2015).
